{
  "source": "ChEMBL document CHEMBL4130635",
  "about": "“2,4-Diaminoquinazolines as Dual Toll-like Receptor (TLR) 7/8 Modulators for the Treatment of Hepatitis B Virus” (J Med Chem, 2018)",
  "key": {"Cynomolgus monkey [1]": {"system": "Cynomolgus monkey", "experiment": "Activation of monocytes in cynomolgus monkey plasma assessed as upregulation of MCP1 levels at 3 mg/kg, po after 24 hrs by Luminex assay (reference value: 385 pg/ml)", "assay_type": "functional, Macaca fascicularis"}, "Plasma [2]": {"system": "Plasma", "experiment": "Upregulation of IP-10 mRNA expression levels in C57BL/6J mouse plasma at 10 mg/kg, po by RT-qPCR analysis (reference value: 1)", "assay_type": "functional"}, "Plasma [3]": {"system": "Plasma", "experiment": "Upregulation of IP-10 mRNA expression levels in C57BL/6J mouse plasma at 0.3 mg/kg, po by RT-qPCR analysis (reference value: 1)", "assay_type": "functional"}, "[4]": {"experiment": "Intrinsic clearance in rat liver microsomes assessed per mg protein at 1 uM up to 60 mins", "assay_type": "ADME, microsome", "conditions": "read-out: CLH"}, "[5]": {"experiment": "AUC (0 to last) in C57BL/6J mouse liver at 30 mg/kg, po by LC-MS analysis", "assay_type": "ADME, organism-based", "conditions": "in vivo", "in_short": "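Healthy C57BL/6 mice were dosed once by mouth at 0.3, 1, 3, 10 or 30 mg/kg in 20% HP-β-CD, in groups of 15 per dose. Three mice per group were sacrificed at 0.5, 1, 2, 4 or 7 h, and plasma and liver compound levels were measured by LC–MS. Values were rounded to whole numbers.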"}, "[6]": {"experiment": "Cmax in C57BL/6J mouse plasma at 10 mg/kg, po by LC-MS analysis", "assay_type": "ADME, organism-based", "parameters": "dose 10 mg/kg, route oral", "in_short": "(§1)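 Healthy C57BL/6 mice, groups of 15, given a single oral dose (0.3, 1, 3, 10 or 30 mg/kg) in 20% HP-β-CD. Blood drawn at 0.5 h. Three mice per group sacrificed at 0.5, 1, 2, 4 or 7 h, and compound in plasma and liver measured by LC−MS. Values rounded to whole numbers.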"}, "Liver [7]": {"system": "Liver", "experiment": "Anti-inflammatory activity in C57BL/6J mouse liver assessed as IL-10 levels at 10 mg/kg, po by multiplex assay (reference value: 2 pg/g)", "assay_type": "functional", "in_short": "(§2)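 Single oral gavage in 20% HP-β-CD to healthy C57BL/6 mice, groups of 15 at 0.3, 1, 3, 10 or 30 mg/kg. Three mice per group sacrificed at 0.5, 1, 2, 4 or 7 h. Plasma and liver cytokines by multiplex, maximum level reported, rounded to nearest multiple of 5.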"}, "[8]": {"molecular_target": "T1, TLR7 and TLR8 (Homo sapiens) (UniProt Q9NYK1+Q9NR97)", "T1 sequence (Q9NR97 whole entry, looked up)": "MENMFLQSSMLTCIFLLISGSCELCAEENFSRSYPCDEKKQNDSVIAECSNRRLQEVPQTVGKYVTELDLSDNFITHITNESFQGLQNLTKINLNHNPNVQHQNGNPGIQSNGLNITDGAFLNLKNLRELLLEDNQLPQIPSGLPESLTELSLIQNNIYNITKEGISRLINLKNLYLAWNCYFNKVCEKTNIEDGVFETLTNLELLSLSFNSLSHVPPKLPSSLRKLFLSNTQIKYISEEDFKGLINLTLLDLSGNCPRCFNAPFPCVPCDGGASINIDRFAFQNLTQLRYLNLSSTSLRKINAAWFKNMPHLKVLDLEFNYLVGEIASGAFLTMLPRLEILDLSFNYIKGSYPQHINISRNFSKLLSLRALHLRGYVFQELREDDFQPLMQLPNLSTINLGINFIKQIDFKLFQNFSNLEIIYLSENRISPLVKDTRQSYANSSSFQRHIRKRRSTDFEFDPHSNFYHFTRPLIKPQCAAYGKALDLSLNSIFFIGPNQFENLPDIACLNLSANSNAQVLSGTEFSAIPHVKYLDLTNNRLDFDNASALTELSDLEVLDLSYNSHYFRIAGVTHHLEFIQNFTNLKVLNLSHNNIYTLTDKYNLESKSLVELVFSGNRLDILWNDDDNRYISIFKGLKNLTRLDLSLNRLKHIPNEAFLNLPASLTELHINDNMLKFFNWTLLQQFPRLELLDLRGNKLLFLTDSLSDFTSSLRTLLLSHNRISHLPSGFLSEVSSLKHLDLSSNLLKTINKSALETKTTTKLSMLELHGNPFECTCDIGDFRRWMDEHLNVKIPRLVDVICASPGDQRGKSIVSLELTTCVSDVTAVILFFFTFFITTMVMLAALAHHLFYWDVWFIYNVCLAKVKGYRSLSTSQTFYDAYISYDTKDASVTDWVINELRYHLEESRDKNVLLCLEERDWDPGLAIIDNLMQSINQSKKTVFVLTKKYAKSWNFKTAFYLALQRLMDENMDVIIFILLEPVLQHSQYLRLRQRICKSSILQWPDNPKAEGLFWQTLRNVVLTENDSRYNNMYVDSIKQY", "T1 sequence (Q9NYK1 whole entry, looked up)": "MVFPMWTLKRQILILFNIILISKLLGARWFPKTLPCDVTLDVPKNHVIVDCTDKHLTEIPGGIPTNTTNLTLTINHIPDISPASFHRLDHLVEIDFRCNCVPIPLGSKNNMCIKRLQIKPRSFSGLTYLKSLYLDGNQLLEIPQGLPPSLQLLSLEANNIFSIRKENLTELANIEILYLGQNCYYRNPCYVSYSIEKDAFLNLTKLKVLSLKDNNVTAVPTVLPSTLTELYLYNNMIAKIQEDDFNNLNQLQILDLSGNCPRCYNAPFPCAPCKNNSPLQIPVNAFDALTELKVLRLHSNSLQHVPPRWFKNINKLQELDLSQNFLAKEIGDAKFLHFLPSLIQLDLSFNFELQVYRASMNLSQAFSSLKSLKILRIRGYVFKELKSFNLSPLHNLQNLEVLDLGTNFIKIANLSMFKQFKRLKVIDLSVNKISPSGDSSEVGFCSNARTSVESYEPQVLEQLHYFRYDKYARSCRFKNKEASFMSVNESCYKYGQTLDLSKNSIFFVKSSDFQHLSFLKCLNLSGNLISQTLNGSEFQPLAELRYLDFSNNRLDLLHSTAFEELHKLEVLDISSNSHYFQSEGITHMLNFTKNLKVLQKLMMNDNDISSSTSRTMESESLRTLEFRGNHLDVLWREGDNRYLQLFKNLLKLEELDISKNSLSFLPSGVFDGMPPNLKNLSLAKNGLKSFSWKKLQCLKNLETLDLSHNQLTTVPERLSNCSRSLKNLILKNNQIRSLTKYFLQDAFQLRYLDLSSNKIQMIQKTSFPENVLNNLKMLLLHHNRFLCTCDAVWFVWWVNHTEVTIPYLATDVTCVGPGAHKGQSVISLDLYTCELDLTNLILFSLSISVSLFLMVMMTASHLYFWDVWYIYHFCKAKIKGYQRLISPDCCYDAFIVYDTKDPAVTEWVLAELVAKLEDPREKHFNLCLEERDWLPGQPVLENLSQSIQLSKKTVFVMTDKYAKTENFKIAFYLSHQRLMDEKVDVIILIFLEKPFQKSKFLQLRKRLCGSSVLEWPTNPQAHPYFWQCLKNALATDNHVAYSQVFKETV", "experiment": "Agonist activity at TLR7/8 in human PBMCs co-cultured with primary human hepatocytes infected with HBV genotype C for 12 days assessed as increase in GROalpha levels up to 5 uM measured after 42 days"}, "Liver [9]": {"system": "Liver", "experiment": "Induction of IFNalpha levels in C57BL/6J mouse liver at 30 mg/kg, po by ELISA (reference value: 30 pg/g)", "assay_type": "functional"}, "Cynomolgus monkey [10]": {"system": "Cynomolgus monkey", "experiment": "Effect on cytokine profile in cynomolgus monkey plasma assessed as IL-15 levels at 1 mg/kg, po after 24 hrs by Luminex assay (reference value: 20 pg/ml)", "assay_type": "functional, Macaca fascicularis", "in_short": "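Healthy cynomolgus monkeys given single oral doses of 1, 3, 9 and 30 mg/kg, with a 2-week wash-out planned between doses. Systemic cytokine levels in plasma were sampled at 0.5, 1, 2, 4, 9 and 24 h postdose.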"}, "Plasma [11]": {"system": "Plasma", "experiment": "Anti-inflammatory activity in C57BL/6J mouse plasma assessed as IL-10 levels at 0.3 mg/kg, po by multiplex assay (reference value: 120 pg/ml)", "assay_type": "functional", "in_short": "as §2"}, "[12]": {"experiment": "Tmax in Sprague-Dawley rat plasma at 10 mg/kg, po", "assay_type": "ADME, organism-based"}, "[13]": {"experiment": "AUC (0 to last) in cynomolgus monkey plasma at 3 mg/kg, po by LC-MS analysis", "assay_type": "ADME, organism-based, Macaca fascicularis", "parameters": "dose 3 mg/kg, time 0 - last, route oral", "in_short": "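Healthy cynomolgus monkeys received single oral doses of 1, 3, 9 and 30 mg/kg, with a 2-week wash-out between doses. Systemic compound concentrations were measured by LC–MS at 0.25, 0.5, 1, 2, 4, 8 and 24 h postdose.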"}, "Liver [14]": {"system": "Liver", "experiment": "Proinflammatory activity in C57BL/6J mouse liver assessed as TNFalpha levels at 10 mg/kg, po by multiplex assay (reference value: 15 pg/g)", "assay_type": "functional"}, "Cynomolgus monkey [15]": {"system": "Cynomolgus monkey", "experiment": "Plasma concentration in cynomolgus monkey at 3 mg/kg, po by LC-MS analysis", "assay_type": "ADME, organism-based, Macaca fascicularis", "conditions": "in vivo"}, "[16]": {"experiment": "Cmax in Sprague-Dawley rat plasma at 10 mg/kg, po", "assay_type": "ADME, organism-based", "parameters": "dose 10 mg/kg, route oral", "in_short": "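Male Sprague-Dawley rats given 10 mg/kg po as a solution. Compound measured in portal vein, systemic plasma and liver. Cmax taken from concentration–time profiles.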"}, "[17]": {"experiment": "Solubility of the compound in FaSSIF", "assay_type": "physicochemical"}, "[18]": {"molecular_target": "T1, TLR7 and TLR8 (Homo sapiens)", "experiment": "Agonist activity at TLR7/8 in human PBMCs co-cultured with primary human hepatocytes infected with HBV genotype C for 12 days assessed as increase in IFNgamma levels up to 5 uM measured after 42 days"}, "[19]": {"experiment": "Cmax in C57BL/6J mouse plasma at 1 mg/kg, po by LC-MS analysis", "assay_type": "ADME, organism-based", "parameters": "dose 1 mg/kg, route oral", "in_short": "as §1"}, "Plasma [20]": {"system": "Plasma", "experiment": "Effect on cytokine profile in C57BL/6J mouse plasma assessed as IL-12p70 levels at 30 mg/kg, po by multiplex assay (reference value: 560 pg/ml)", "assay_type": "functional", "in_short": "as §2"}, "[21]": {"molecular_target": "T1, TLR7 and TLR8 (Homo sapiens)", "experiment": "Agonist activity at TLR7/8 in human PBMCs co-cultured with primary human hepatocytes infected with HBV genotype C for 12 days assessed as increase in TNFalpha levels up to 5 uM measured after 42 days"}, "Plasma [22]": {"system": "Plasma", "experiment": "Proinflammatory activity in C57BL/6J mouse plasma assessed as TNFalpha levels at 1 mg/kg, po by multiplex assay (reference value: 70 pg/ml)", "assay_type": "functional"}, "[23]": {"system": "Toll-like receptor 7/8 (Homo sapiens)", "experiment": "Agonist activity at TLR7/8 in human PBMCs assessed as decrease in HBeAg levels in human hepatocytes infected with HBV genotype C for 12 days followed by exposure to conditioned supernatant from up to 5 uM compound treated PBMCs measured after 42 days"}, "Liver [24]": {"system": "Liver", "experiment": "Upregulation of IP-10 mRNA expression levels in C57BL/6J mouse liver at 1 mg/kg, po by RT-qPCR analysis (reference value: 1)", "assay_type": "functional"}, "Liver [25]": {"system": "Liver", "experiment": "Effect on cytokine profile in C57BL/6J mouse liver assessed as IFNgamma levels at 3 mg/kg, po by multiplex assay", "assay_type": "functional", "in_short": "as §2"}, "Cynomolgus monkey [26]": {"system": "Cynomolgus monkey", "experiment": "Upregulation of Tlr8 expression in cynomolgus monkey plasma at 1 to 30 mg/kg, po after 24 hrs by Fluidigm RT-qPCR analysis", "assay_type": "functional, organism-based", "conditions": "Macaca fascicularis"}, "Plasma [27]": {"system": "Plasma", "experiment": "Induction of IFNalpha levels in C57BL/6J mouse plasma at 3 mg/kg, po by ELISA", "assay_type": "functional"}, "Liver [28]": {"system": "Liver", "experiment": "Proinflammatory activity in C57BL/6J mouse liver assessed as IL-1beta levels at 10 mg/kg, po by multiplex assay", "assay_type": "functional"}, "Cynomolgus monkey [29]": {"system": "Cynomolgus monkey", "experiment": "Proinflammatory activity in cynomolgus monkey plasma assessed as IL-8 levels at 30 mg/kg, po after 24 hrs by Luminex assay (reference value: 430 pg/ml)", "assay_type": "functional, Macaca fascicularis"}, "Liver [30]": {"system": "Liver", "experiment": "Proinflammatory activity in C57BL/6J mouse liver assessed as IL-6 levels at 10 mg/kg, po by multiplex assay (reference value: 10 pg/g)", "assay_type": "functional"}},
  "note": "Calls of active or inactive are those of the source. The rule behind the calls is not given here.",
  "data": [
    {"compound": "CCC[C@@H](CCO)Nc1nc(N)nc2c(F)cccc12", "values": [
      {"measurement": "Activity", "setting": "Cynomolgus monkey [1]", "value": 7720, "unit": "pg/mL"},
      {"measurement": "fold change (FC)", "setting": "Plasma [2]", "value": 2875},
      {"measurement": "fold change (FC)", "setting": "Plasma [3]", "value": 15},
      {"measurement": "microsomal CLint at 1 µM", "setting": "[4]", "value": 24, "unit": "µL/min/mg"},
      {"measurement": "AUClast", "setting": "[5]", "value": 7160, "unit": "ng·h/g"},
      {"measurement": "Cmax", "setting": "[6]", "value": 148, "unit": "ng/mL"},
      {"measurement": "Activity", "setting": "Liver [7]", "value": 2265, "unit": "pg/g"},
      {"measurement": "Activity", "setting": "[8]", "value": "Active"},
      {"measurement": "Activity", "setting": "Liver [9]", "value": 955, "unit": "pg/g"},
      {"measurement": "Activity", "setting": "Cynomolgus monkey [10]", "value": 20, "unit": "pg/mL"},
      {"measurement": "Activity", "setting": "Plasma [11]", "value": 345, "unit": "pg/mL"},
      {"measurement": "Tmax", "setting": "[12]", "value": 30, "unit": "min"},
      {"measurement": "AUC(0-t)", "setting": "[13]", "value": 383, "unit": "ng·h/mL"},
      {"measurement": "Activity", "setting": "Liver [14]", "value": 8330, "unit": "pg/g"},
      {"measurement": "Cp", "setting": "Cynomolgus monkey [15]", "value": 14, "unit": "ng/mL"},
      {"measurement": "Cmax", "setting": "[16]", "value": 16, "unit": "ng/mL"},
      {"measurement": "solubility", "setting": "[17]", "value": "> 4000", "unit": "µg/mL"},
      {"measurement": "Activity", "setting": "[18]", "value": "Active"},
      {"measurement": "Cmax", "setting": "[19]", "value": 9, "unit": "ng/mL"},
      {"measurement": "Activity", "setting": "Plasma [20]", "value": 820, "unit": "pg/mL"},
      {"measurement": "Activity", "setting": "[21]", "value": "Active"},
      {"measurement": "Activity", "setting": "Plasma [22]", "value": 335, "unit": "pg/mL"},
      {"measurement": "Activity", "setting": "[23]", "value": "Dose-dependent effect"},
      {"measurement": "fold change (FC)", "setting": "Liver [24]", "value": 775},
      {"measurement": "Activity", "setting": "Liver [25]", "value": 150, "unit": "pg/g"},
      {"measurement": "Activity", "setting": "Cynomolgus monkey [26]", "value": "inactive"},
      {"measurement": "Activity", "setting": "Plasma [27]", "value": 695, "unit": "pg/mL"},
      {"measurement": "Activity", "setting": "Liver [28]", "value": 29525, "unit": "pg/g"},
      {"measurement": "Activity", "setting": "Cynomolgus monkey [29]", "value": 1840, "unit": "pg/mL"},
      {"measurement": "Activity", "setting": "Liver [30]", "value": 3450, "unit": "pg/g"}
    ]}
  ]
}
